Assay [1] deals with T1, Glycogen phosphorylase, liver form (Homo sapiens, UniProt P06737).
T1 sequence (P06737 whole entry): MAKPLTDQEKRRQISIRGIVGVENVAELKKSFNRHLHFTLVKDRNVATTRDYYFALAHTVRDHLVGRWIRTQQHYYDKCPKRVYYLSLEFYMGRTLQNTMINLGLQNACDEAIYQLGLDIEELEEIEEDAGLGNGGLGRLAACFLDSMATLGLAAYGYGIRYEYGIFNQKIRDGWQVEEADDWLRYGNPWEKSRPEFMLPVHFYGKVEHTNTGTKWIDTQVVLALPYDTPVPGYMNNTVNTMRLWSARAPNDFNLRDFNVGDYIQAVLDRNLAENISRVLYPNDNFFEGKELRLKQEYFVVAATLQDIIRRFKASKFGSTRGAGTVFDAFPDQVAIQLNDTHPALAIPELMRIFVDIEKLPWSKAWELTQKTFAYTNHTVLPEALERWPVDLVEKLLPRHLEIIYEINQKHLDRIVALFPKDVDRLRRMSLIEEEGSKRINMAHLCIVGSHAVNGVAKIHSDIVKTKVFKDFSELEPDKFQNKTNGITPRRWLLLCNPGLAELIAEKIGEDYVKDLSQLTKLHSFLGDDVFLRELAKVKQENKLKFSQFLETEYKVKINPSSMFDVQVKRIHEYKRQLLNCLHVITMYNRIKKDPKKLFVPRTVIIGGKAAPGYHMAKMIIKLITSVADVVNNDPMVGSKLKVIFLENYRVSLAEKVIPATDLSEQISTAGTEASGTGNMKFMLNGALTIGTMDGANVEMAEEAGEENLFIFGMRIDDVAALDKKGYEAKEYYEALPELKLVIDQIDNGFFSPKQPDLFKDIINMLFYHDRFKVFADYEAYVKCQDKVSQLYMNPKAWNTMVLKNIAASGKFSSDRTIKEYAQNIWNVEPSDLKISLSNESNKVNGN
As to the kind of experiment: Inhibition of glycogen phosphorylase in human hepatocytes assessed as decrease in glucagon stimulated glucose release after 3 hrs by glucose oxidase method. Type of assay: cell-based, Hepatocyte. A digest of the protocol:
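Human hepatocytes isolated by two-step perfusion of surgical liver pieces and seeded at 1×10⁶/well. Glycogen-loaded for 20 h in medium containing insulin, dexamethasone and 4.5 g/L glucose. Then 3 h in glucose-free DMEM with 100 nM glucagon and inhibitor at several concentrations. Supernatant glucose measured by glucose oxidase (A492). IC50 from % of glucagon-stimulated value, triplicates across 3-5 cultures.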

Assay [2] concerns the target T1, Glycogen phosphorylase, liver form. As to the kind of experiment: Inhibition of glycogen phosphorylase in human hepatocytes assessed as glucagon stimulated glycogen content after 3 hrs by colorimetric GOD method. The format is cell-based, Hepatocyte. In outline:
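Human hepatocytes, glycogen-loaded 20 h, then 3 h in glucose-free DMEM with 100 nM glucagon and inhibitor. Washed cells digested with amyloglucosidase (0.75 UI/mL, acetate pH 4.8) for 2 h at 40 °C. Released glucose quantified by glucose oxidase. IC50 from % of glucagon-stimulated glycogen, triplicates across 3-5 cultures.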

For assay [3], the target named is T2, Glycogen phosphorylase, muscle form (Oryctolagus cuniculus, UniProt P00489).
T2 sequence (P00489 whole entry): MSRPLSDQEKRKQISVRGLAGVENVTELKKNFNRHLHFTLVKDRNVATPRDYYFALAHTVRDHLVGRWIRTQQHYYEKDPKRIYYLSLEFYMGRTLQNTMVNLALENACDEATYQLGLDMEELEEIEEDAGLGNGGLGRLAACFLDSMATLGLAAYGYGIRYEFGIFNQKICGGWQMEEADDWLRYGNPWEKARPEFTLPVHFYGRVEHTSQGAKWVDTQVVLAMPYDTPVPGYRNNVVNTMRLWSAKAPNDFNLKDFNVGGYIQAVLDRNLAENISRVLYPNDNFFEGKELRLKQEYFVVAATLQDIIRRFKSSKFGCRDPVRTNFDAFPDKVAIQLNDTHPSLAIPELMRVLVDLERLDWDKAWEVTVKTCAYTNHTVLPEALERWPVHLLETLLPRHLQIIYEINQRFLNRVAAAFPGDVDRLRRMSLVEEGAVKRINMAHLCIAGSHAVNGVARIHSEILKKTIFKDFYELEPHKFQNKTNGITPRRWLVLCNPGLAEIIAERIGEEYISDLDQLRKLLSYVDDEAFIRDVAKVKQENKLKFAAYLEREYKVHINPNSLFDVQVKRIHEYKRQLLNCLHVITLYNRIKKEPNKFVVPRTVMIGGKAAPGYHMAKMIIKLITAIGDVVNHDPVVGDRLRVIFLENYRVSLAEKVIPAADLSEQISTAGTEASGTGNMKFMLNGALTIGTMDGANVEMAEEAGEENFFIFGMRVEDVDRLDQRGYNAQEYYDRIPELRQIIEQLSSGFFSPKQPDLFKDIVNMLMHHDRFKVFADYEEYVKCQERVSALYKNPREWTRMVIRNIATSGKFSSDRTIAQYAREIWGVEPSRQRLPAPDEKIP
As to the kind of experiment: Inhibition of rabbit muscle glycogen phosphorylase b.

Assay [4] has as its target T3, Glycogen phosphorylase, liver form (Rattus norvegicus, UniProt P09811).
T3 sequence (P09811 whole entry): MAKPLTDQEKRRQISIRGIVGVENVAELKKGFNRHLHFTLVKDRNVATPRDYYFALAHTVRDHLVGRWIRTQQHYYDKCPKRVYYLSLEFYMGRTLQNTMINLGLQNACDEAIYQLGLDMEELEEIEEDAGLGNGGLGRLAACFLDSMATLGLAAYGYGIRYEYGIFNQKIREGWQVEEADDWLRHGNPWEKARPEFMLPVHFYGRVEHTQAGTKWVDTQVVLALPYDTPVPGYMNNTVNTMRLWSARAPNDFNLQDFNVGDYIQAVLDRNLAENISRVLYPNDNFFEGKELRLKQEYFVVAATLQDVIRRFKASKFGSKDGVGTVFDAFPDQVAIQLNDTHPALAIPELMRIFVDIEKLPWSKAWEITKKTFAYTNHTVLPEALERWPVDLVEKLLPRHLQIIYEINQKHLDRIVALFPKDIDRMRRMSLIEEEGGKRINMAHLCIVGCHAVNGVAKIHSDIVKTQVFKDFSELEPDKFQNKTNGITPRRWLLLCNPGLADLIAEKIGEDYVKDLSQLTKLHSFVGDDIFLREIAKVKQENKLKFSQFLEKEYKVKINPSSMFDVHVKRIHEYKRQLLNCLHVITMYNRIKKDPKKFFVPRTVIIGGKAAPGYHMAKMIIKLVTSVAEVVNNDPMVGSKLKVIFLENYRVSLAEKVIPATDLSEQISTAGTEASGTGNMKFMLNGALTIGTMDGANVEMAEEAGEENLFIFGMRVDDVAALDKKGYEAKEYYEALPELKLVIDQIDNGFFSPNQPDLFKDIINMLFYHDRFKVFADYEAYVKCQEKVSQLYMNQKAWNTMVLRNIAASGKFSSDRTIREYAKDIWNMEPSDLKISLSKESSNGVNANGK
As to the kind of experiment: Inhibition of glycogen phosphorylase in Wistar rat hepatocytes assessed as decrease in glucagon stimulated glucose release after 3 hrs by glucose oxidase method. Type of assay: cell-based, Hepatocyte. In outline:
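Hepatocytes from male Wistar rats (160-220 g) isolated by two-step perfusion, viability >75%. Seeded at 830,000 cells/well, then cultured 24 h with 100 nM dexamethasone. Incubated 3 h in Hepes-bicarbonate buffer pH 7.4 with 0.1% BSA, 100 nM glucagon and inhibitor at several concentrations. Supernatant glucose measured by glucose oxidase (A492). IC50 taken from % of glucagon-stimulated value, mean of three independent experiments.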

For assay [5], the target named is T2, Glycogen phosphorylase, muscle form. As to the kind of experiment: Competitive inhibition of rabbit muscle glycogen phosphorylase b by Lineweaver-Burk plot analysis in presence of glucose 1-phosphate.

Among the data in ChEMBL document CHEMBL3763106, “Glucose-derived spiro-isoxazolines are anti-hyperglycemic agents against type 2 diabetes through glycogen phosphorylase inhibition” (Eur J Med Chem, 2016) are IC50 and Ki values, retold here.

With `OC[C@H]1O[C@@]2(CC(c3ccc4c(c3)OCCO4)=NO2)[C@H](O)[C@@H](O)[C@@H]1O`, the IC50 (as a rule, the concentration at which inhibition is half-maximal) was greater than 100 µM in assay [1], greater than 100 µM in assay [2], 13.3 µM in assay [3] and greater than 100 µM in assay [4]. Regarding `CSc1ccc(C2=NO[C@@]3(C2)O[C@H](CO)[C@@H](O)[C@H](O)[C@H]3O)cc1`, the IC50 in assay [1] is greater than 100 µM; in assay [2], greater than 100 µM; in assay [3], 5.6 µM; in assay [4] it was greater than 100 µM. For the compound `OC[C@H]1O[C@@]2(CC(c3c[nH]c4ccccc34)=NO2)[C@H](O)[C@@H](O)[C@@H]1O`, half-maximal inhibition in assay [3] (IC50) was put at 800 µM. For `OC[C@H]1O[C@@]2(CC(c3cc4ccccc4s3)=NO2)[C@H](O)[C@@H](O)[C@@H]1O`, the IC50 in assay [3] was found to be 10 µM. As to `O=C1CNC(=O)[C@@]2(N1)O[C@H](CO)[C@@H](O)[C@H](O)[C@H]2O`, the inhibitory constant (Ki) (as a rule, the dissociation constant of the complex between target and ligand, obtained from inhibition or displacement) in assay [5] was determined as 59.7 µM. In assay [3], `OC[C@H]1O[C@@]2(CC(c3cc4ccccc4[nH]3)=NO2)[C@H](O)[C@@H](O)[C@@H]1O` displayed an IC50 of 280 µM.

For `COc1ccc2cc(C3=NO[C@@]4(C3)O[C@H](CO)[C@@H](O)[C@H](O)[C@H]4O)ccc2c1`, 27.7 µM corresponded to half-maximal inhibition in assay [3] (IC50).
